Measurements as given in ChEMBL document CHEMBL1914308, “N-fused imidazoles as novel anticancer agents that inhibit catalytic activity of topoisomerase IIα and induce apoptosis in G1/S phase” (J Med Chem, 2011).
Activity calls are given as the source filed them. The calls are words filed in the database; no cut-off is given here.

Tests used:
[1] = test system: Vero; test: Anticlonogenic activity against african green monkey Vero cells assessed as inhibition of colony formation of cells at 20 to 100 uM after 48 hrs by crystal violet staining; format: cell-based; conditions: chlorocebus sabaeus
In short: (§1)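 Clonogenic survival in HEK 293 and Vero cells, 48 h exposure at graded concentrations; % survival plotted; mean ± SD of three independent experiments. Cells grown in DMEM with 10% FBS and 1% antibiotic at 37 °C, 5% CO2; compound diluted from 100 mM DMSO stock into DMEM, added at 60–70% confluence.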

[2] = target: T1, DNA topoisomerase 2-alpha (Homo sapiens, UniProt P11388); test: Inhibition of etoposide poisoning activity against human recombinant DNA topoisomerase 2alpha assessed as enhancement of in relaxation of supercoiled plasmid pBR322 DNA at 200 uM after 30 mins by agarose gel electrophoresis
T1 sequence (P11388 whole entry): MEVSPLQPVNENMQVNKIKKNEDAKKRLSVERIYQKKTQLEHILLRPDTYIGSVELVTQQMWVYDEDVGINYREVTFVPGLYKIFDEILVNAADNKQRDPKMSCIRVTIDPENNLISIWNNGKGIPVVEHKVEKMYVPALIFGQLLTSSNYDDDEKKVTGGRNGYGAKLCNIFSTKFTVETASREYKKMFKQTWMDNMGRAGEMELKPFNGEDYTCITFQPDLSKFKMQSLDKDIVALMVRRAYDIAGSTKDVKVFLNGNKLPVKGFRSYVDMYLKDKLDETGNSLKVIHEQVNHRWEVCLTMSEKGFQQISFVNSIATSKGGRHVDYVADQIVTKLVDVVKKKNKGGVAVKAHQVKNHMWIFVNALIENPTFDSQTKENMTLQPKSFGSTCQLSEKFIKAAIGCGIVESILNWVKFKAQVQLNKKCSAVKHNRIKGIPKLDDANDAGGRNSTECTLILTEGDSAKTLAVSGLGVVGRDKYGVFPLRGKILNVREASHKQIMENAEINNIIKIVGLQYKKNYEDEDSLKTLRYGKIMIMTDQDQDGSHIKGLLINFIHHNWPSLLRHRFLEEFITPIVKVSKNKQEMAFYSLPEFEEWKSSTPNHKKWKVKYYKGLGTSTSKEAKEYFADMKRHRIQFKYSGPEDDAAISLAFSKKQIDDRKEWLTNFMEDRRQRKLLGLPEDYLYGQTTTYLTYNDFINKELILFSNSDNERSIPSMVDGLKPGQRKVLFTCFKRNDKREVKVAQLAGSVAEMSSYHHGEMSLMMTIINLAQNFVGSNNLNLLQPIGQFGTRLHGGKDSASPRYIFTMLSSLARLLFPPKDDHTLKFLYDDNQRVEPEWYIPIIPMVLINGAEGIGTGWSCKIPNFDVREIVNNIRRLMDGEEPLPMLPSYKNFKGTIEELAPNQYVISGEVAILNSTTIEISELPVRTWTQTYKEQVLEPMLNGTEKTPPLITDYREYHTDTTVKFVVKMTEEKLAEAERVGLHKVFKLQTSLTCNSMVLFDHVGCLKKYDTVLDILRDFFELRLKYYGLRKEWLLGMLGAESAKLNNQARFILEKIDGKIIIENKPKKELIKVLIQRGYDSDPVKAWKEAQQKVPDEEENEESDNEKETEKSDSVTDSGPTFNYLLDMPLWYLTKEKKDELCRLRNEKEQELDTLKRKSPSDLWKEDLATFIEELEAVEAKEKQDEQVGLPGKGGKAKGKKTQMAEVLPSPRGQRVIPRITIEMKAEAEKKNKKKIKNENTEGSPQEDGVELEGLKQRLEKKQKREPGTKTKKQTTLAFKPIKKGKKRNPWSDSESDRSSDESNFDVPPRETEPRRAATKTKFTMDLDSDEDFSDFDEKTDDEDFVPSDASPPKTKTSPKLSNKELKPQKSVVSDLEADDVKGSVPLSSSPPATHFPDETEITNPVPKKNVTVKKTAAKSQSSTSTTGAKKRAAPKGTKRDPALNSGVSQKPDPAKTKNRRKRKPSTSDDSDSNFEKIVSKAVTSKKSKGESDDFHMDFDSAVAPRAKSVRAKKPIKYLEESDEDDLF

[3] = target: T1, DNA topoisomerase 2-alpha; test: Inhibition of human topoisomerase 2 alpha-mediated decatenation of kDNA at 100 uM by agarose gel electrophoresis
In short: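 150 ng kDNA with 2–4 units purified human topo II and 100 μM compound in DMSO, buffer 0.5 M Tris-HCl pH 8, NaCl, MgCl2, DTT, BSA with ATP (stock buffer concentrations), 20 μL, 37 °C 30 min. Stopped with SDS, proteinase K 37 °C 15 min; 1% agarose in TAE with 0.5 μg/mL EtBr; bands quantified by densitometry; etoposide 100 μM as reference.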

[4] = Cytotoxicity against human MCF10A cells assessed as cell survival at 100 uM after 48 hrs by MTT assay; format: cell-based, MCF-10A; conditions: read-out: Survival
[5] = test system: HEK293; test: Induction of apoptosis in human HEK293 cells assessed as increase in apoptotic nuclei at 35 uM after 48 hrs by DAPI staining-based fluorescence microscopic analysis; format: functional
In short: (§2)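 HEK 293 cells exposed 48 h to 0, 15, 25 or 35 μM, nuclei stained with DAPI and apoptotic nuclei counted by fluorescence imaging; three replicates.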

[6] = test system: HEK293; test: Induction of apoptosis in human HEK293 cells assessed as apoptotic cells at 25 uM after 48 hrs by propidium iodide staining-based FACS analysis (reference value: 4.88 +/- 0.8%); format: functional
[7] = target: T1, DNA topoisomerase 2-alpha; test: Inhibition of etoposide poisoning activity against human recombinant DNA topoisomerase 2alpha assessed as enhancement of in relaxation of supercoiled plasmid pBR322 DNA at 100 uM after 30 mins by agarose gel electrophoresis
[8] = test system: HEK293; test: Induction of apoptosis in human HEK293 cells assessed as increase in PARP cleavage product at 15 to 25 uM after 48 hrs by Western blot analysis; format: functional, cell-based
In short: (§3)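 Whole-cell extracts from HEK 293 cells after 48 h at graded concentrations, Western blotted for caspase-3, Bax, Bcl-XL and PARP (cleaved 86 kDa fragment); β-actin as loading control.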

[9] = test system: HEK293; test: Induction of cell cycle arrest in human HEK293 cells assessed as accumulation at G2/M phase at 25 uM after 48 hrs by propidium iodide staining-based FACS analysis (reference value: 7.5 +/- 1.0%); format: functional
[10] = target: T1, DNA topoisomerase 2-alpha; test: Inhibition of human topoisomerase 2 alpha-mediated relaxation of pRYG plasmid DNA at 100 uM by agarose gel electrophoresis
In short: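 250 ng supercoiled pRYG plasmid, 2–4 units hTopoIIα, 100 μM compound, ATP-containing Tris pH 8 buffer, 20 μL, 37 °C 30 min; SDS/proteinase K stop; 1% agarose in TAE without EtBr, post-stained 0.5 μg/mL EtBr; products quantified densitometrically.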

[11] = test system: HEK293; test: Induction of apoptosis in human HEK293 cells assessed as increase in Bax/Bcl-XL ratio at 15 to 25 uM after 48 hrs by Western blot analysis; format: functional, cell-based; in short: as §3
[12] = test system: HEK293; test: Anticlonogenic activity against human HEK293 cells assessed as inhibition of colony formation of cells at 25 uM after 48 hrs by crystal violet staining; format: functional, cell-based
[13] = test system: HEK293; test: Induction of apoptosis in human HEK293 cells assessed as apoptotic cells at 15 uM after 48 hrs by propidium iodide staining-based FACS analysis (reference value: 4.88 +/- 0.8%); format: functional
[14] = target: T1, DNA topoisomerase 2-alpha; test: Inhibition of topoisomerase 2 alpha-mediated DNA relaxation activity in human HEK293 cells assessed as increase in supercoiled DNA at 5 to 25 uM […] by agarose gel electrophoresis; format: cell-based
[15] = test system: HEK293; test: Induction of apoptosis in human HEK293 cells assessed as increase in apoptotic nuclei at 15 uM after 48 hrs by DAPI staining-based fluorescence microscopic analysis; format: functional; in short: as §2
[16] = test system: HEK293; test: Induction of cell cycle arrest in human HEK293 cells assessed as accumulation at G1 phase at 25 uM after 48 hrs by propidium iodide staining-based FACS analysis (reference value: 61 +/- 0.9%); format: functional
[17] = target: T1, DNA topoisomerase 2-alpha; test: Inhibition of human topoisomerase 2 alpha-mediated unwinding of supercoiled DNA assessed as DNA intercalation at 100 uM by agarose gel electrophoresis
In short: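 250 ng negatively supercoiled E. coli plasmid incubated 20 min at 37 °C with 1 μg/mL ethidium bromide (intercalator control), 100 μM etoposide or test compound; run on 1% agarose in TAE without EtBr, then post-stained with 0.5 μg/mL EtBr; mobility retardation scored.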

[18] = Anticlonogenic activity against african green monkey Vero after 48 hrs by crystal violet staining; format: ADME, cell-based; conditions: chlorocebus sabaeus, Vero cells; read-out: LC50
In short: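 HEK 293 and Vero cells were grown in DMEM with 10% FBS and 1% penicillin/streptomycin at 37 °C in 5% CO₂. At 60–70% confluence they were exposed for 48 h to a range of concentrations, diluted in DMEM from 100 mM DMSO stocks. Colony survival is expressed as %. Values are mean ± SD of three independent experiments; LC₅₀ is the concentration killing half the cells.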

[19] = target: T1, DNA topoisomerase 2-alpha; test: Inhibition of human topoisomerase 2 alpha-mediated decatenation of kDNA by agarose gel electrophoresis
In short: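 kDNA decatenation by hTopoIIα run at 10 to 100 μM compound under the standard decatenation conditions (37 °C, 30 min, agarose gel, densitometry); IC50 taken from the concentration–inhibition plot.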

[20] = test system: HEK293; test: Cytotoxicity against human HEK293 cells assessed as cell survival at 12 uM after 48 hrs by MTT assay; format: functional; conditions: HEK293, 48 h, read-out: Activity
In short: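 MTT survival of HEK 293 and Vero cells after 48 h with compound at graded concentrations. DMEM, 10% FBS, 37 °C, 5% CO2; dilutions in DMEM from 100 mM DMSO stock, added at 60–70% confluence. Mean ± SD of three independent experiments.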

[21] = test system: HEK293; test: Induction of apoptosis in human HEK293 cells assessed as decrease in Bcl-XL protein expression at 15 to 25 uM after 48 hrs by Western blot analysis; format: functional, cell-based; in short: as §3
[22] = test system: HEK293; test: Anticlonogenic activity against human HEK293 cells assessed as inhibition of colony formation of cells at 20 to 100 uM after 48 hrs by crystal violet staining; format: functional, cell-based; in short: as §1
[23] = test system: HEK293; test: Antimigratory activity against human HEK293 cells at 25 uM after 24 hrs by wound healing assay; format: functional, cell-based
In short: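 Wound healing in HEK 293 monolayer: scratch made with sterile micro tip, cells then cultured with or without 25 μM compound; gap closure followed over time to 24 h. Best of three independent experiments shown.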

CC(C)(C)Nc1c(-c2ccc(C(=O)O)cc2)nc2ccccn12
inhibition (INH) [1]: Dose-dependent effect | inhibition [2]: inactive | inhibition [3]: Active | viability at 48 h, 100 µM [4]: 75% | Activity [5]: 80% | Activity [6]: 27.46% | inhibition [7]: inactive | Activity [8]: Active | Activity [9]: 8.93% | inhibition [10]: Active | Activity [11]: Active | Activity [12]: Active | Activity [13]: 24.61% | inhibition [14]: Active | Activity [15]: 20% | Activity [16]: 36.64% | inhibition [17]: inactive | CC50 at 48 h [18]: 98 µM | IC50 [19]: 52.7 µM | viability at 12 µM [20]: > 50% | Activity [21]: Active | inhibition [22]: Dose-dependent effect | Activity [23]: Active
